# Reference: ChEMBL document CHEMBL1152542, “Synthesis of pentopyranosyl-containing thiodisaccharides. Inhibitory activity against beta-glycosidases” (Bioorg Med Chem, 2009)
# The source made the active and inactive calls. The calls are words filed in the database; no cut-off is given here.
# Legend:
# Beta-galactosidase = Beta-galactosidase (Escherichia coli, UniProt Q8VNN2); assay: Inhibition of Escherichia coli beta-galactosidase by Lineweaver-Burke plot analysis
# How it was run: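 Kinetics of E. coli β-galactosidase with o-nitrophenyl β-D-galactopyranoside (0.2–5.0 mM) in 100 mM sodium phosphate, pH 7.3, with 1.2 mM MgCl₂ and 100 mM 2-mercaptoethanol, 10 min at 37 °C, borate quench, absorbance at 410 nm. Inhibitor was tested at 0, 0.40, 0.80 and 1.20 mM, and data were analysed by Lineweaver–Burk double-reciprocal plot.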
# [1] = biological target: Beta-galactosidase (Escherichia coli) (UniProt Q8VNN2); assay: Inhibition of Escherichia coli beta-galactosidase assessed as formation of o-nitrophenol at 0.01 to 0.05 mM after 10 mins by visible absorption spectroscopy
# Sequence of Beta-galactosidase (Escherichia coli) (Q8VNN2 whole entry, looked up): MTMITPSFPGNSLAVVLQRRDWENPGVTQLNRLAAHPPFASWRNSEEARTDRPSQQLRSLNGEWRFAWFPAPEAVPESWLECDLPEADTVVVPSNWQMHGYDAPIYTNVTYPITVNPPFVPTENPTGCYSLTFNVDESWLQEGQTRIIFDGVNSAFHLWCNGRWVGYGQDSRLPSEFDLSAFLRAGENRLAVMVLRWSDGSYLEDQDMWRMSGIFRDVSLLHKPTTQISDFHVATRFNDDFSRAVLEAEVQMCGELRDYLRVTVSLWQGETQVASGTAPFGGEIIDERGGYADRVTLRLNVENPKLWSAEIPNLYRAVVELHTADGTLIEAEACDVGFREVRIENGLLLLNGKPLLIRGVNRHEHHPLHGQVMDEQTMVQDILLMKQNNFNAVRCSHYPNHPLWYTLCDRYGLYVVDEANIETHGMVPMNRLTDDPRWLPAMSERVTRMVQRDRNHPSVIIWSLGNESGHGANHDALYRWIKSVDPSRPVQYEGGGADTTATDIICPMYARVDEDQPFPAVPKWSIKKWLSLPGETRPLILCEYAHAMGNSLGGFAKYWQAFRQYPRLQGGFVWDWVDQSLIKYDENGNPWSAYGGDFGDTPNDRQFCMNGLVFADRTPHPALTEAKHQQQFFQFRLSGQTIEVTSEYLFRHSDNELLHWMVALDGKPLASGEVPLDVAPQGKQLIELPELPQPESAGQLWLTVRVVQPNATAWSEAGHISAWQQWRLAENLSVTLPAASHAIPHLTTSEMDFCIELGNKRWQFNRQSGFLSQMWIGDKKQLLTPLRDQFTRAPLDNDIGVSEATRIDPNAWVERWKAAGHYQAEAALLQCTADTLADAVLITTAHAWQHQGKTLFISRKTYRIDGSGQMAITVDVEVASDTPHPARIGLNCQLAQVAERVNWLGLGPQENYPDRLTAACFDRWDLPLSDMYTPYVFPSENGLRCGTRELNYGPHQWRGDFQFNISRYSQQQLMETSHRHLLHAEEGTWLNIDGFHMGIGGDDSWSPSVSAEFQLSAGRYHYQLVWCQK
# How it was run: (§1)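 E. coli β-galactosidase (0.3 U) was incubated with o-nitrophenyl β-D-galactopyranoside (0.2–5.0 mM) in 100 mM sodium phosphate, pH 7.3, containing 1.2 mM MgCl₂ and 100 mM 2-mercaptoethanol, with or without inhibitor, for 10 min at 37 °C. The reaction was quenched with 0.2 M sodium borate, pH 10.0, and released o-nitrophenol was read at 410 nm.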
# [2] = biological target: Beta-galactosidase (Escherichia coli) (UniProt Q8VNN2); assay: Inhibition of Escherichia coli beta-galactosidase assessed as formation of o-nitrophenol at 0.4 to 1.2 mM after 10 mins by visible absorption spectroscopy; how it was run: as §1
# [3] = biological target: T1, Exo-1,4-beta-xylosidase xlnD (Aspergillus niger) (UniProt O00089); assay: Inhibition of Aspergillus niger beta-xylosidase at 15 mM after 15 mins by visible absorption spectroscopy
# T1 sequence (whole entry): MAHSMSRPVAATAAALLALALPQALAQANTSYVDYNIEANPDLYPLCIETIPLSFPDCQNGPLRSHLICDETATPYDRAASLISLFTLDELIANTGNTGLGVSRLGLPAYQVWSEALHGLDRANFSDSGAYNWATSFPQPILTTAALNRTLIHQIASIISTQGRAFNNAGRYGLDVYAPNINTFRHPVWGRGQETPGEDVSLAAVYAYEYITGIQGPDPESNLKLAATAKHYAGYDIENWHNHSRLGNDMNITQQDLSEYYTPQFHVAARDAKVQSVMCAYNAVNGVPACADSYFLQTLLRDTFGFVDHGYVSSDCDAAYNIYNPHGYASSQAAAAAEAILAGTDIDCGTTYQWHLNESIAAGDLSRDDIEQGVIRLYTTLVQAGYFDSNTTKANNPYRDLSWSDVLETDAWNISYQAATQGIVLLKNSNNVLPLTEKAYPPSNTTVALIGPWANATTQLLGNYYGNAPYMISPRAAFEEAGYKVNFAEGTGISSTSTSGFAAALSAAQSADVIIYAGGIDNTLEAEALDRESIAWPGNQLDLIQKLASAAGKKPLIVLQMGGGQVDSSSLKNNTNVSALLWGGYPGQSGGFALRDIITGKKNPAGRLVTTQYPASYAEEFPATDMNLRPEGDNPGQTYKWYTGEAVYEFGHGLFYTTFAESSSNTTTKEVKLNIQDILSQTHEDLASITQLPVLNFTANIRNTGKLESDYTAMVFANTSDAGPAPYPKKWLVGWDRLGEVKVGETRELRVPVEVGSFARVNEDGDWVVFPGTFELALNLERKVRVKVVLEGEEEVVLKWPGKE
# How it was run: (§2)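 A. niger β-xylosidase (0.04 U) was incubated with p-nitrophenyl β-D-xylopyranoside (0.5–10.0 mM) in 50 mM sodium acetate, pH 5.0, with or without inhibitor (2.0–10.0 or 5.0–15.0 mM) for 15 min at 25 °C. The reaction was stopped with 0.2 M sodium borate, pH 10.0, and absorbance was read at 400 nm.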
# Prunus dulcis = assay: Inhibition of almond beta-glucosidase at 4 to 6 mM after 15 mins by visible absorption spectroscopy
# How it was run: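 Almond β-glucosidase (2.0 mU) was incubated with p-nitrophenyl β-D-glucopyranoside (0.5–10.0 mM) in 50 mM sodium acetate, pH 5.6, with or without inhibitor (4.0–6.0 mM) for 15 min at 37 °C. The reaction was stopped with sodium borate, pH 10.0, and absorbance was read at 400 nm.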
# [4] = biological target: Beta-galactosidase (Escherichia coli) (UniProt Q8VNN2); assay: Inhibition of Escherichia coli beta-galactosidase assessed as formation of o-nitrophenol at 0.6 to 4 mM after 10 mins by visible absorption spectroscopy
# [5] = biological target: T1, Exo-1,4-beta-xylosidase xlnD (Aspergillus niger); assay: Inhibition of Aspergillus niger beta-xylosidase at 10 mM after 15 mins by visible absorption spectroscopy; how it was run: as §2
# Sequence of Beta-galactosidase (Q8VNN2 whole entry): as the sequence (Q8VNN2 whole entry, looked up) above
SMILES,Ki (Beta-galactosidase) [µM],Activity [1],Activity [2],inhibition [3],inhibition (Prunus dulcis),inhibition [4],inhibition [5]
OC[C@H]1O[C@@H](S[C@@H]2CO[C@@H](OCc3ccccc3)[C@@H](O)C2)[C@H](O)[C@@H](O)[C@H]1O,32,Active,–,–,–,–,–
OC[C@H]1O[C@@H](S[C@@H]2CO[C@@H](OCc3ccccc3)[C@H](O)C2)[C@H](O)[C@@H](O)[C@H]1O,800,–,Active,–,–,–,–
CC(C)O[C@H]1O[C@H](CO)[C@H](S[C@@H]2OC[C@@H](O)[C@H](O)[C@H]2O)C[C@H]1O,160,–,–,inactive,inactive,inactive,–
CC(C)O[C@H]1O[C@H](CO)[C@H](S[C@@H]2OC[C@@H](O)[C@H](O)[C@H]2O)C[C@@H]1O,120,–,–,–,inactive,inactive,inactive
